From ChEMBL document CHEMBL4229382, “Phenylthiazoles with tert-Butyl side chain: Metabolically stable with anti-biofilm activity” (Eur J Med Chem, 2018)
Values after ≈ are worked out from the molar mass of the structure shown. Active and inactive are the calls of the source. The calls are words filed in the database; no cut-off is given here.

Key:
[1] = system: Staphylococcus epidermidis; assay: Antibacterial activity against methicillin-resistant Staphylococcus epidermidis NRS101 after 18 hrs by broth microdilution assay; type: functional; conditions: NRS101, 18 h
How it was run: (§1)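 Broth microdilution: inoculum from 0.5 McFarland suspension diluted to about 5 × 10^5 CFU/mL. Media were cation-adjusted Mueller-Hinton broth for staphylococci, brain heart infusion for E. faecium, and tryptone soya broth for E. faecalis, S. pneumoniae and L. monocytogenes.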

Staphylococcus aureus [2] = assay: Antibacterial activity against methicillin-resistant Staphylococcus aureus 2658 RCMB after 18 hrs by broth microdilution assay; type: functional; how it was run: as §1
Enterococcus faecalis [3] = assay: Antibacterial activity against vancomycin-resistant Enterococcus faecalis ATCC 51299 after 18 hrs by broth microdilution assay; type: functional; conditions: ATCC 51299, 18 h; how it was run: as §1
Staphylococcus aureus [4] = assay: Antibacterial activity against methicillin-sensitive Staphylococcus aureus ATCC 6538 after 18 hrs by broth microdilution assay; type: functional; conditions: ATCC 6538, 18 h; how it was run: as §1
Staphylococcus aureus [5] = assay: Antibacterial activity against methicillin-sensitive Staphylococcus aureus NRS107 after 18 hrs by broth microdilution assay; type: functional; conditions: NRS107, 18 h; how it was run: as §1
Staphylococcus aureus [6] = assay: Antibacterial activity against methicillin-resistant Staphylococcus aureus NRS119 after 18 hrs by broth microdilution assay; type: functional; conditions: NRS119, 18 h; how it was run: as §1
Staphylococcus aureus [7] = assay: Antibacterial activity against methicillin-resistant Staphylococcus aureus NRS123 USA400 after 18 hrs by broth microdilution assay; type: functional; conditions: NRS123 USA400, 18 h; how it was run: as §1
Staphylococcus aureus [8] = assay: Antibacterial activity against methicillin-resistant Staphylococcus aureus NRS384 USA300 after 18 hrs by broth microdilution assay; type: functional; conditions: NRS384 USA300, 18 h; how it was run: as §1
Staphylococcus aureus [9] = assay: Antibacterial activity against methicillin-resistant Staphylococcus aureus NRS385 after 18 hrs by broth microdilution assay; type: functional; conditions: NRS385, 18 h; how it was run: as §1
Staphylococcus aureus [10] = assay: Antibacterial activity against methicillin-resistant Staphylococcus aureus NRS386 after 18 hrs by broth microdilution assay; type: functional; conditions: NRS386, 18 h; how it was run: as §1
Staphylococcus aureus [11] = assay: Antibacterial activity against vancomycin-resistant Staphylococcus aureus VRS10 after 18 hrs by broth microdilution assay; type: functional; conditions: VRS10, 18 h; how it was run: as §1
Staphylococcus aureus [12] = assay: Antibacterial activity against vancomycin-resistant Staphylococcus aureus VRS12 after 18 hrs by broth microdilution assay; type: functional; conditions: VRS12, 18 h; how it was run: as §1
Enterococcus faecium [13] = assay: Antibacterial activity against vancomycin-resistant Enterococcus faecium ATCC 700221 after 18 hrs by broth microdilution assay; type: functional; conditions: ATCC 700221, 18 h; how it was run: as §1
Listeria monocytogenes [14] = assay: Antibacterial activity against Listeria monocytogenes ATCC 19111 after 18 hrs by broth microdilution assay; type: functional; conditions: ATCC 19111, 18 h
Streptococcus pneumoniae [15] = assay: Antibacterial activity against cephalosporin-resistant Streptococcus pneumoniae ATCC 51916 after 18 hrs by broth microdilution assay; type: functional; conditions: ATCC 51916, 18 h; how it was run: as §1
Streptococcus pneumoniae [16] = assay: Antibacterial activity against methicillin-resistant Streptococcus pneumoniae ATCC 700677 after 18 hrs by broth microdilution assay; type: functional; conditions: ATCC 700677, 18 h; how it was run: as §1
Staphylococcus aureus [17] = assay: Antibacterial activity against methicillin-resistant Staphylococcus aureus NRS123 USA400 assessed as reduction in bacterial burden measured over 24 hrs by time kill assay; type: functional
How it was run: (§2)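 Samples taken at 0, 2, 4, 6, 8, 12 and 24 h were serially diluted in PBS, plated on TSA and incubated ≥18 h for viable CFU/mL. DMSO was the negative control; two independent experiments.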

Listeria monocytogenes [18] = assay: Selectivity ratio of MBC to MIC for Listeria monocytogenes ATCC 19111; type: functional
Caco-2 = assay: Cytotoxicity against human Caco2 cells at 32 ug/ml after 2 hrs by MTS assay; type: cell-based; conditions: caco-2, 2 h
How it was run: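 Caco-2 cells grown in DMEM with 20% FBS, non-essential amino acids and penicillin-streptomycin, 37 °C, 5% CO2; exposed in triplicate to compounds (16, 32, 64 µg/mL) for 2 h; MTS added, 4 h further incubation, OD490 read; viability as percent of DMSO-treated controls; two independent experiments.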

Staphylococcus aureus [19] = assay: Bactericidal activity against methicillin-sensitive Staphylococcus aureus ATCC 6538 incubated fo 18 hrs followed by re-plating on tryptic soy agar plates at 37 degC for 18 hrs by broth microdilution assay; type: functional; conditions: ATCC 6538, 18 h
Staphylococcus aureus [20] = assay: Bactericidal activity against methicillin-sensitive Staphylococcus aureus NRS107 incubated fo 18 hrs followed by re-plating on tryptic soy agar plates at 37 degC for 18 hrs by broth microdilution assay; type: functional; conditions: NRS107, 18 h
Staphylococcus aureus [21] = assay: Bactericidal activity against methicillin-resistant Staphylococcus aureus NRS119 incubated fo 18 hrs followed by re-plating on tryptic soy agar plates at 37 degC for 18 hrs by broth microdilution assay; type: functional; conditions: NRS119, 18 h
Staphylococcus aureus [22] = assay: Bactericidal activity against methicillin-resistant Staphylococcus aureus NRS123 USA400 incubated fo 18 hrs followed by re-plating on tryptic soy agar plates at 37 degC for 18 hrs by broth microdilution assay; type: functional; conditions: NRS123 USA400, 18 h
Staphylococcus aureus [23] = assay: Bactericidal activity against methicillin-resistant Staphylococcus aureus NRS384 USA300 incubated fo 18 hrs followed by re-plating on tryptic soy agar plates at 37 degC for 18 hrs by broth microdilution assay; type: functional; conditions: NRS384 USA300, 18 h
Staphylococcus aureus [24] = assay: Bactericidal activity against methicillin-resistant Staphylococcus aureus NRS385 incubated fo 18 hrs followed by re-plating on tryptic soy agar plates at 37 degC for 18 hrs by broth microdilution assay; type: functional; conditions: NRS385, 18 h
Staphylococcus aureus [25] = assay: Bactericidal activity against methicillin-resistant Staphylococcus aureus NRS386 incubated fo 18 hrs followed by re-plating on tryptic soy agar plates at 37 degC for 18 hrs by broth microdilution assay; type: functional; conditions: NRS386, 18 h
Staphylococcus aureus [26] = assay: Bactericidal activity against vancomycin-resistant Staphylococcus aureus VRS10 incubated fo 18 hrs followed by re-plating on tryptic soy agar plates at 37 degC for 18 hrs by broth microdilution assay; type: functional; conditions: VRS10, 18 h
Staphylococcus aureus [27] = assay: Bactericidal activity against vancomycin-resistant Staphylococcus aureus VRS12 incubated fo 18 hrs followed by re-plating on tryptic soy agar plates at 37 degC for 18 hrs by broth microdilution assay; type: functional; conditions: VRS12, 18 h
[28] = system: Staphylococcus epidermidis; assay: Bactericidal activity against methicillin-resistant Staphylococcus epidermidis NRS101 incubated fo 18 hrs followed by re-plating on tryptic soy agar plates at 37 degC for 18 hrs by broth microdilution assay; type: functional; conditions: NRS101, 18 h
Listeria monocytogenes [29] = assay: Bactericidal activity against Listeria monocytogenes ATCC 19111 incubated fo 18 hrs followed by re-plating on tryptic soy agar plates at 37 degC for 18 hrs by broth microdilution assay; type: functional; conditions: ATCC 19111, 18 h
Streptococcus pneumoniae [30] = assay: Bactericidal activity against cephalosporin-resistant Streptococcus pneumoniae ATCC 51916 incubated fo 18 hrs followed by re-plating on tryptic soy agar plates at 37 degC for 18 hrs by broth microdilution assay; type: functional; conditions: ATCC 51916, 18 h
Streptococcus pneumoniae [31] = assay: Bactericidal activity against methicillin-resistant Streptococcus pneumoniae ATCC 700677 incubated fo 18 hrs followed by re-plating on tryptic soy agar plates at 37 degC for 18 hrs by broth microdilution assay; type: functional; conditions: ATCC 700677, 18 h
[32] = Safety index, ratio of cytotoxicity against human Caco2 cells at 32 ug/ml after 2 hrs by MTS assay to antibacterial activity against methicillin-resistant Staphylococcus aureus; type: toxicity, cell-based; conditions: Caco-2 cells
Staphylococcus aureus [33] = assay: Inhibition of biofilm formation in methicillin-resistant Staphylococcus aureus NRS384 USA300 after 24 hrs by crystal violet staining-based spectrophotometric analysis
Staphylococcus aureus [34] = assay: Inhibition of biofilm formation in methicillin-resistant Staphylococcus aureus NRS384 USA300 at 1 time MIC after 24 hrs by crystal violet staining-based spectrophotometric analysis relative to control; set-up: scale not given: the % may be the effect or the level left
Staphylococcus aureus [35] = assay: Inhibition of biofilm formation in methicillin-resistant Staphylococcus aureus NRS384 USA300 at 2 times MIC after 24 hrs by crystal violet staining-based spectrophotometric analysis relative to control; set-up: scale not given: the % may be the effect or the level left
Enterococcus faecium [36] = assay: Bactericidal activity against vancomycin-resistant Enterococcus faecium ATCC 700221 incubated fo 18 hrs followed by re-plating on tryptic soy agar plates at 37 degC for 18 hrs by broth microdilution assay; conditions: ATCC 700221, 18 h
Staphylococcus aureus [37] = assay: Antibacterial activity against methicillin-resistant Staphylococcus aureus NRS123 USA400 assessed as reduction in bacterial growth after 2 to 4 hrs by time kill assay; type: functional, organism-based; how it was run: as §2
[38] = Terminal phase volume of distribution at steady state in Sprague-Dawley rat at 5 uM, iv administered as bolus dose by LC-MS/MS analysis; type: ADME, organism-based; conditions: in vivo, read-out: Vbeta
How it was run: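 Male naïve Sprague–Dawley rats (n = 3) given tail-vein IV bolus of a 5 µM solution; blood taken into EDTA-K2 over 12 h; plasma protein-precipitated with acetonitrile and measured by LC/MS/MS; parameters from two-compartmental analysis.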

Enterococcus faecalis [39] = assay: Bactericidal activity against vancomycin-resistant Enterococcus faecalis ATCC 51299 incubated fo 18 hrs followed by re-plating on tryptic soy agar plates at 37 degC for 18 hrs by broth microdilution assay; type: functional; conditions: ATCC 51299, 18 h
Staphylococcus aureus [40] = assay: Antibacterial activity against methicillin-resistant Staphylococcus aureus NRS123 USA400 assessed as change in MIC after 14 serial passages by broth microdilution assay

SMILES: Cc1nc(-c2ccc(C(C)(C)C)cc2)sc1-c1ccnc(NC(=N)c2cccnc2)n1
- MIC [1]: 64 µg/mL (≈ 149 µM)
- MIC (Staphylococcus aureus [2]): 0.78 µg/mL (≈ 1.82 µM)
- MIC (Enterococcus faecalis [3]): 8 µg/mL (≈ 18.7 µM)
- MIC (Staphylococcus aureus [4]): 4 µg/mL (≈ 9.33 µM)
- MIC (Staphylococcus aureus [5]): 4 µg/mL (≈ 9.33 µM)
- MIC (Staphylococcus aureus [6]): 4 µg/mL (≈ 9.33 µM)
- MIC (Staphylococcus aureus [7]): 4 µg/mL (≈ 9.33 µM)
- MIC (Staphylococcus aureus [8]): 4 µg/mL (≈ 9.33 µM)
- MIC (Staphylococcus aureus [9]): 4 µg/mL (≈ 9.33 µM)
- MIC (Staphylococcus aureus [10]): 4 µg/mL (≈ 9.33 µM)
- MIC (Staphylococcus aureus [11]): 4 µg/mL (≈ 9.33 µM)
- MIC (Staphylococcus aureus [12]): 4 µg/mL (≈ 9.33 µM)
- MIC (Enterococcus faecium [13]): 8 µg/mL (≈ 18.7 µM)
- MIC (Listeria monocytogenes [14]): 4 µg/mL (≈ 9.33 µM)
- MIC (Streptococcus pneumoniae [15]): 4 µg/mL (≈ 9.33 µM)
- MIC (Streptococcus pneumoniae [16]): 4 µg/mL (≈ 9.33 µM)
- Activity (Staphylococcus aureus [17]): 2.3 log10CFU/ml
- Ratio (Listeria monocytogenes [18]): >3
- Activity (Caco-2): Non-Toxic
- MBC (Staphylococcus aureus [19]): 4 µg/mL (≈ 9.33 µM)
- MBC (Staphylococcus aureus [20]): 4 µg/mL (≈ 9.33 µM)
- MBC (Staphylococcus aureus [21]): 4 µg/mL (≈ 9.33 µM)
- MBC (Staphylococcus aureus [22]): 4 µg/mL (≈ 9.33 µM)
- MBC (Staphylococcus aureus [23]): 4 µg/mL (≈ 9.33 µM)
- MBC (Staphylococcus aureus [24]): 4 µg/mL (≈ 9.33 µM)
- MBC (Staphylococcus aureus [25]): 4 µg/mL (≈ 9.33 µM)
- MBC (Staphylococcus aureus [26]): 4 µg/mL (≈ 9.33 µM)
- MBC (Staphylococcus aureus [27]): 4 µg/mL (≈ 9.33 µM)
- MBC [28]: > 64 µg/mL
- MBC (Listeria monocytogenes [29]): 64 µg/mL (≈ 149 µM)
- MBC (Streptococcus pneumoniae [30]): 8 µg/mL (≈ 18.7 µM)
- MBC (Streptococcus pneumoniae [31]): 8 µg/mL (≈ 18.7 µM)
- selectivity ratio at 2 h, 32 ug/ml [32]: 8 to 30
- inhibition (Staphylococcus aureus [33]): Dose-dependent effect
- Activity (Staphylococcus aureus [34]): 45.8%
- Activity (Staphylococcus aureus [35]): 65.2%
- MBC (Enterococcus faecium [36]): 16 µg/mL (≈ 37.3 µM)

SMILES: Cc1nc(-c2ccc(C(C)(C)C)cc2)sc1-c1ccnc(NCCN)n1
- MIC (Staphylococcus aureus [2]): 1.17 µg/mL (≈ 3.18 µM)
- MIC (Enterococcus faecalis [3]): 16 µg/mL (≈ 43.5 µM)
- MIC (Staphylococcus aureus [4]): 4 µg/mL (≈ 10.9 µM)
- MIC (Staphylococcus aureus [5]): 4 µg/mL (≈ 10.9 µM)
- MIC (Streptococcus pneumoniae [16]): 2 µg/mL (≈ 5.44 µM)
- Activity (Staphylococcus aureus [37]): Active
- Activity (Caco-2): Non-Toxic
- Vd at 5 µM [38]: 16.4 L
- MBC (Enterococcus faecalis [39]): 16 µg/mL (≈ 43.5 µM)
- MBC (Streptococcus pneumoniae [30]): 16 µg/mL (≈ 43.5 µM)
- MBC (Streptococcus pneumoniae [31]): 16 µg/mL (≈ 43.5 µM)
- selectivity ratio at 2 h, 32 ug/ml [32]: 8 to 30
- inhibition (Staphylococcus aureus [33]): Dose-dependent effect
- Ratio (Staphylococcus aureus [40]): 1
- Activity (Staphylococcus aureus [34]): 28%
- Activity (Staphylococcus aureus [35]): 64%
- MBC (Enterococcus faecium [36]): 8 µg/mL (≈ 21.8 µM)
